High-throughput results: PubChem, Broad Institute
A selection: hits, their analogues and other compounds. The true share with any hit is near 1.2%.
MLL AF4-AF9 inh = inhibitors of AF4 peptide binding to AF9, primary screen, biochemical, AlphaScreen, biotin-AF4 peptide, FLAG-AF9, single point; 350,000 compounds, 0.47% hits; Protein AF-9 (Homo sapiens), P42568; inhibition, % at 10 µM;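 active means every replicate reaching a set inhibition limit, whatever the replicate mean, cut at about 25% in these data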;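 further: 0% = plate neutral control median and 100% = total signal loss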
NSD2 HMT inh = NSD2 histone methyltransferase inhibitors, primary screen, biochemical, AlphaScreen, single concentration, set 2; Histone-lysine N-methyltransferase NSD2 (Homo sapiens), O96028; NSD2 peptide methylation, 120 min; inhibition, % at 12.5 µM; 310,000 compounds, 0.54% hits; in the data active means inhibition above about 50%
RAD52 anneal inh = RAD52 DNA annealing inhibitors, primary screen, biochemical, FRET, single point, set 2. DNA repair protein RAD52 homolog (Homo sapiens), P43351. AID 651710, 2012. 360,000 compounds, 0.46% hits. inhibition, % at 18.7 µM. recombinant RAD52 DNA annealing, FRET fluorescence;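 active means every replicate showing at least 50% inhibition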
RAD54 branch = inhibitors of human RAD54 branch migration, primary screen, biochemical, fluorescence, single point; inhibition, % at 10.4 µM; AID 602329, 2012; RAD54 Holliday junction branch migration, FAM/BHQ fluorescence; DNA repair and recombination protein RAD54-like (Homo sapiens), Q92698; 360,000 compounds, 0.14% hits;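 active means mean normalized replicate activity at least 40 and at least half of replicates scoring 40 or more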;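 further: 0% = median of neutral control wells and 100% = median of positive control wells; inhibitors cause a drop in the FAM fluorescence signal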
Target sequence (Q92698 whole entry, looked up): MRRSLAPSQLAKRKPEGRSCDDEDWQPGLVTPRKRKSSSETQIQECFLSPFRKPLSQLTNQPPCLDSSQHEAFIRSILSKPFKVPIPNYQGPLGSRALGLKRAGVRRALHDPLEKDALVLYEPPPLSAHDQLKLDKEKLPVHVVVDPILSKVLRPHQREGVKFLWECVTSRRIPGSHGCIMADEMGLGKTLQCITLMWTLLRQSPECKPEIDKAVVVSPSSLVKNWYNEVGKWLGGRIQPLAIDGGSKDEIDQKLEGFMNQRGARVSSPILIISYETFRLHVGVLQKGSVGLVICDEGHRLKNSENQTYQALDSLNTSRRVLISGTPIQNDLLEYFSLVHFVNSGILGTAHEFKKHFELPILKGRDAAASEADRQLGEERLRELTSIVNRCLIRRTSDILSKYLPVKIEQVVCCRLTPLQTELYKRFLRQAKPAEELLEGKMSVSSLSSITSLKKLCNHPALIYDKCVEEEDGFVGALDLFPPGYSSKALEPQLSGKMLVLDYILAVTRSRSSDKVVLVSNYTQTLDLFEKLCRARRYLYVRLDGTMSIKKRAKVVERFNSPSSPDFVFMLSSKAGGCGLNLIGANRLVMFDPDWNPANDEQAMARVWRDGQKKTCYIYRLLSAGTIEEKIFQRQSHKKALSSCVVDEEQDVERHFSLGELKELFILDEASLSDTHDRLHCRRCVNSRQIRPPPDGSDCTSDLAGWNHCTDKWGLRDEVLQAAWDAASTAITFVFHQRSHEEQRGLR
FN deposition inh = inhibitors of fibronectin matrix deposition, primary screen, AH1F cells, Alexa488-fibronectin fluorescence, plate reader; AH1F fibroblasts, overnight; 350,000 compounds, 0.086% hits; inhibition, % at 12.6 µM;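 active means mean inhibition across replicates of 30% or more, regardless of how many single replicates reach that level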;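 further: positive control wells lacked labelled fibronectin entirely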
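Material: AH1F fibroblast monolayer depositing Alexa488-labelled fibronectin into matrix / Amount: 10000 AH1F cells per well / Signal: fluorescence 485/525 nm / Medium: DMEM, 2% serum / Compound: single dose, pinned / Incubation: 1 h cell adhesion before compound, then overnight fibronectin incubation / Reagent: Alexa488-FN, 24 nM final / Read-out: inhibition of fibronectin deposition signal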
Glyco luc inh = increase of ERlucT glycosylation luciferase signal, primary screen, N-linked glycosylation inhibitor project, D54 ERlucT cells, luminescence, set 2; reporter increase, % at 12.5 µM; AID 588692, 2011; D54 ERlucT glycosylation luciferase reporter, 24 h; percent of 100 nM tunicamycin response; 360,000 compounds, 0.23% hits;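 active means mean luciferase reporter signal, scaled so untreated is 0 and the glycosylation-blocking control 100, at or above a set limit in every replicate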;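 further: luciferase carries N-glycosylation sites so blocking glycosylation raises the light; 0% = median of neutral control wells and 100% = median of 100 nM tunicamycin wells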
The depositor's hits bear a star; ? = inconclusive; nt = no result given.

SMILES	MLL AF4-AF9 inh	NSD2 HMT inh	RAD52 anneal inh	RAD54 branch	FN deposition inh	Glyco luc inh
COc1cccc(-c2cc(NC=O)c3ncc(-c4cccc(C(=O)N(C)C)c4)n3c2)c1	0	2	-70	7	6	5
CCN1CCN(C(=S)NCCOC)CC1	0	1	-11	nt	-34	2
C[C@H]1CN([C@@H](C)CO)C(=O)Cc2cc(NC(=O)C3CCCCC3)ccc2O[C@H]1CN(C)C(=O)Nc1cccc2ccccc12	-3	nt	4	12	-6	nt
COc1cccc(-c2cnc3c(c2)C(=O)N([C@H](C)CO)C[C@@H](C)[C@@H](CN(C)C(=O)Nc2c(C)noc2C)O3)c1	0	nt	7	-8	-6	nt
C[C@H](CO)N1C[C@H](C)[C@@H](CN(C)C)Oc2ccc(NC(=O)Nc3cccc4ccccc34)cc2CC1=O	5	nt	24	7	nt	nt
CNC[C@@H]1Oc2ccc(NC(=O)Cn3cnnn3)cc2CC(=O)N([C@H](C)CO)C[C@@H]1C	-3	nt	-1	10	nt	nt
O=S(=O)(N[C@H]1CC[C@H](CCn2cc(-c3cccc(F)c3)nn2)O[C@@H]1CO)c1ccc(Cl)cc1	-1	nt	-8	-5	nt	nt
CCN1CCc2c(sc(NC(=O)c3ccc(S(=O)(=O)N4CCOCC4)cc3)c2C(N)=O)C1	0	nt	27	43	0	-4
O=C(CN1CCC(C(=O)c2ccc3c(c2)OCCO3)CC1)Nc1ccccc1C(F)(F)F	0	-1	-28	-2	-6	-2
CO[C@@H]1CN(C)C(=O)c2ccc(NC(=O)C3CCCC3)cc2OC[C@H](C)N(C(C)=O)C[C@@H]1C	1	nt	-3	8	-4	nt
CCCC#Cc1cnc2c(c1)C(=O)N([C@@H](C)CO)C[C@H](C)[C@H](CN(C)Cc1ccc3c(c1)OCO3)O2	1	nt	14	0	nt	nt
COc1cccc2oc3ccc(C#CC4(N)CCCCC4)cc3c(=O)c12	5	nt	-2	51*	-2	-7
CC1Cc2ccccc2N1C(=O)c1ccc(N2CCCCC2)c([N+](=O)[O-])c1 (centres undefined)	?	4	-17	11	0	1
COc1ccccc1CNC(=O)C[C@H]1C[C@@H]2c3cc(NS(=O)(=O)c4ccc(F)cc4)ccc3O[C@@H]2[C@@H](CO)O1	-1	nt	-9	12	nt	nt
CCN1CCSc2ccc(C(=O)NCc3ccccc3F)cc21	25*	nt	-18	-7	-8	0
C[C@H](CO)N1C[C@H](C)[C@@H](CN(C)C(=O)Nc2ccc(F)cc2)Oc2ccc(NC(=O)CCN3CCOCC3)cc2C1=O	-1	nt	12	-2	-5	nt
CC(=O)Nc1ccc(Sc2ccccc2C(=O)Nc2ccc(F)cc2)cn1	0	-1	-26	nt	2	2
COc1ccc(CCNC(=O)C2CCN(Cc3nc(-c4ccccc4F)oc3C)CC2)cc1OC	nt	1	nt	-2	34*	-3
Cn1c(=O)n(C)c2cc(NS(=O)(=O)c3ccccc3)ccc21	nt	1	nt	9	nt	34*
O=C(C1CC1)N1C[C@H]2[C@@H](c3ccccc31)[C@H](CO)N2S(=O)(=O)c1ccccc1	nt	nt	nt	4	0	nt
COc1ccc(-n2cnc3sc4c(c3c2=O)CCCC4)cc1	-2	2	3	nt	nt	-1
Cc1ccc(S(=O)(=O)Nc2ccc3c(c2)C(=O)N([C@@H](C)CO)C[C@@H](C)[C@@H](CN(C)CC2CCCCC2)OCCCC[C@@H](C)O3)cc1	22	nt	56*	4	nt	nt
C[C@@H]1CN([C@H](C)CO)C(=O)c2cc(N(C)C)ccc2O[C@@H]1CN(C)Cc1ccc(Cl)c(Cl)c1	28*	nt	16	-16	3	nt
COc1cc(CN2CC3(CCN(C(=O)c4cccnc4)CC3)c3c([nH]c4cc(OC)ccc34)[C@@H]2CO)cc(OC)c1	-1	nt	-77	nt	-1	nt
COC(=O)Cc1[nH]nc2c1C(c1ccc(O)c(OC)c1)C(C#N)=C(N)O2 (centres undefined)	30*	nt	-23	-22	7	0
SMILES	MLL AF4-AF9 inh	NSD2 HMT inh	RAD52 anneal inh	RAD54 branch	FN deposition inh	Glyco luc inh
CN(C)CC#Cc1ccc([C@@H]2[C@@H](CO)N3CCCCN(CC4CC4)C[C@H]23)cc1	16	nt	55*	0	nt	nt
O=C1SC(c2ccccc2)=C/C1=C\N1CCCCC1	30*	40	-8	0	nt	4
Cc1cc(N/N=C/c2ccc(N(C)C)cc2)c2ccccc2n1	-3	-2	-207	-7	23	0
CCOC(=O)c1c(NC(C)=O)sc2c(OC)c(Br)ccc12	1	-1	-17	3	nt	2
CC(Sc1nc(-c2ccccc2)cc(C(F)(F)F)n1)C(=O)N1CCCC1 (centres undefined)	49*	nt	-3	2	1	0
C[C@@H]1CN([C@H](C)CO)C(=O)c2cc(-c3cccnc3)cnc2O[C@H]1CN(C)C(=O)C1CCC1	-2	nt	1	-9	nt	nt
NNc1nc(-c2ccccc2)cc(-c2ccccc2O)n1	-4	4	-25	8	nt	9
COc1cccc(CNC(=O)c2cc3c(c(-c4cccc(-c5cccc(C#N)c5)c4)n2)[C@H](CCO)N([S@@](=O)C(C)(C)C)C3)c1	7	nt	59*	-4	8	nt
O=C(Nc1ccccc1)N1CCCCN2[C@H](CO)[C@H](c3ccc(-c4ccccc4F)cc3)[C@H]2C1	12	nt	50*	3	5	nt
Cc1ccc(-c2nc3ncccc3o2)cc1NC(=O)c1ccc([N+](=O)[O-])o1	nt	2	nt	-2	nt	36*
Cc1cccc([C@@H]2[C@@H]3C(=O)N(Cc4ccccc4)C(=O)[C@@H]3[C@]3(Cc4ccccc4)C(=O)N(c4cccc(Cl)c4)C(=O)N23)c1	12	nt	-2	7	-9	41*
Cc1ccc(-c2nn3c(C)nnc3c3ccccc23)cc1S(=O)(=O)NC(C)(C)CO	-3	0	-12	nt	9	39*
CC(NC(=O)CSc1ccc(S(=O)(=O)N2CCOCC2)cn1)c1ccc(Cl)cc1Cl (centres undefined)	0	0	-7	0	30*	0
CCc1ccccc1NC(=O)c1cccc(NC(=O)/C=C/c2ccco2)c1	nt	0	nt	-9	10	4
CN(C)CCN(C(=O)c1cccc2ccccc12)c1nc2cc3c(cc2s1)OCO3	28*	5	0	23	11	-5
COc1ccc(N2CCN(CCCNC(=S)Nc3c(C)cccc3C)CC2)cc1	43*	8	-7	9	4	-1
